Reference: ChEMBL document CHEMBL3259640 (J Med Chem, 2014)
Calls of active or inactive are those of the source. The calls are words filed in the database; no cut-off is given here.

Legend:
HeLa [1] = assay: Antiproliferative activity against human HeLa cells assessed as cell viability after 96 hrs by CellTiter96 assay; format: functional, cell-based
[2] = Half life in rat liver microsomes at 1 uM by LC-MS/MS analysis; format: ADME
[3] = target: T1, Kinetochore protein NDC80 homolog (Homo sapiens) (UniProt O14777); assay: Inhibition of Hec1/Nek2 interaction in human K562 cells assessed as induction of Nek2 degradation at 10 nM after 24 hrs by western blot analysis; format: cell-based
T1 sequence (whole entry): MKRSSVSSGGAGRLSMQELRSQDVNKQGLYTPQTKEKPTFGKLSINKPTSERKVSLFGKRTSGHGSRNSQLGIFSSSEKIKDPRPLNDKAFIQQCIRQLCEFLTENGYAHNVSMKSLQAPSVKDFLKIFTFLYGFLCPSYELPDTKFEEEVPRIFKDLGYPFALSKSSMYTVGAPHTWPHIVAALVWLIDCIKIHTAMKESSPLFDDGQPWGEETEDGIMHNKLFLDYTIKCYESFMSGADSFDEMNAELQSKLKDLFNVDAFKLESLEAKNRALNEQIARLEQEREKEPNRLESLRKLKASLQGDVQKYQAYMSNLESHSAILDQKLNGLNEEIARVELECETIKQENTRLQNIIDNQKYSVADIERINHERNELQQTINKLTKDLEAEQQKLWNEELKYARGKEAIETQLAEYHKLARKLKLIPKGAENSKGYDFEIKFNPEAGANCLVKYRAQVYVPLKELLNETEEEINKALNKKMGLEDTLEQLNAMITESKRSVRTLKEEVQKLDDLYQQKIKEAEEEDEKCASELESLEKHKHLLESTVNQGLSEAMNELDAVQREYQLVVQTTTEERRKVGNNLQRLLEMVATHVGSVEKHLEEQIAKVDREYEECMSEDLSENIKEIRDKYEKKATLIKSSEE
How it was run: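 K562 cells exposed to DMSO or to 10, 100 or 1000 nM for 24 h. Nek2 and Hec1 detected by western blot in SDS sample buffer lysates, with actin as loading control and ECL detection.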

[4] = target: T1, Kinetochore protein NDC80 homolog (Homo sapiens); assay: Inhibition of Hec1/Nek2 interaction in human MDA-MB-468 cells assessed as reduction in Hec1 level at 100 nM by western blot analysis; format: cell-based
How it was run: (§1)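 MDA-MB-468 cells treated with compound at 100 nM, with or without MG132 at 500 nM. Lysates made in SDS sample buffer, run on SDS-PAGE and blotted to PVDF. Primary antibodies applied in 3% BSA-TBST, with HRP secondaries and enhanced chemiluminescence detection for Hec1 and Nek2.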

[5] = target: T1, Kinetochore protein NDC80 homolog (Homo sapiens); assay: Inhibition of Hec1/Nek2 interaction in human MDA-MB-468 cells assessed as induction of Nek2 degradation at 100 nM by western blot analysis in presence of 500 nM proteasome inhibition MG132; format: cell-based; how it was run: as §1
[6] = target: T1, Kinetochore protein NDC80 homolog (Homo sapiens); assay: Inhibition of Hec1/Nek2 interaction in human K562 cells assessed as reduction in coimmunoprecipitated Hec1 level at 100 nM after 16 hrs by co-immunoprecipitation assay in presence of 500 nM proteasome inhibitor MG132; format: cell-based
MDA-MB-468 [7] = assay: Induction of mitotic abnormalities in human MDA-MB-468 cells assessed as increase in proportion of cells displaying multipolar spindles after 48 hrs by immunofluorescent staining based microscopy; format: functional, cell-based
MDA-MB-468 [8] = assay: Induction of mitotic abnormalities in human MDA-MB-468 cells assessed as proportion of cells displaying multipolar spindles at 1000 nM after 48 hrs by immunofluorescent staining based microscopy (reference value: […]); format: functional
MDA-MB-468 [9] = assay: Induction of mitotic abnormalities in human MDA-MB-468 cells assessed as proportion of cells displaying chromosomal misalignment at 100 nM after 48 hrs by immunofluorescent staining based microscopy (reference value: 21.4%); format: functional
HeLa [10] = assay: Induction of apoptosis in human HeLa cells assessed as reduction in Mcl-1 protein expression at 1 uM after 24 to 48 hrs by western blot analysis; format: functional, cell-based
How it was run: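 HeLa cells given 1.0 μM compound, DMSO, or paclitaxel 100 nM for 24 and 48 h. Lysates made in SDS sample buffer, run on SDS-PAGE and transferred to PVDF. Blots probed for cleaved caspase-3, cleaved PARP, Bcl-2, Mcl-1 and XIAP, with actin as loading control, and detected by HRP-linked ECL.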

HCT-116 = assay: Growth inhibition of human HCT116 cells; format: functional
COLO 205 = assay: Growth inhibition of human COLO205 cells; format: functional
MDA-MB-468 [11] = assay: Growth inhibition of human MDA-MB-468 cells; format: functional
T47D = assay: Growth inhibition of human T47D cells; format: functional
[12] = Growth inhibition of human Hep3B cells; format: functional, Hep 3B2
[13] = Growth inhibition of human HAoSMC cells; format: cell-based
[14] = target: Serine/threonine-protein kinase Nek2 (Homo sapiens, UniProt P51955); assay: Inhibition of Nek2 (unknown origin)
[15] = target: Serine/threonine-protein kinase Chk1 (Homo sapiens, UniProt O14757); assay: Inhibition of CHK1 (unknown origin) assessed as [33P] incorporation in substrate by TopCount microplate scintillation counting analysis
Chain of Serine/threonine-protein kinase Chk1 (O14757 whole entry): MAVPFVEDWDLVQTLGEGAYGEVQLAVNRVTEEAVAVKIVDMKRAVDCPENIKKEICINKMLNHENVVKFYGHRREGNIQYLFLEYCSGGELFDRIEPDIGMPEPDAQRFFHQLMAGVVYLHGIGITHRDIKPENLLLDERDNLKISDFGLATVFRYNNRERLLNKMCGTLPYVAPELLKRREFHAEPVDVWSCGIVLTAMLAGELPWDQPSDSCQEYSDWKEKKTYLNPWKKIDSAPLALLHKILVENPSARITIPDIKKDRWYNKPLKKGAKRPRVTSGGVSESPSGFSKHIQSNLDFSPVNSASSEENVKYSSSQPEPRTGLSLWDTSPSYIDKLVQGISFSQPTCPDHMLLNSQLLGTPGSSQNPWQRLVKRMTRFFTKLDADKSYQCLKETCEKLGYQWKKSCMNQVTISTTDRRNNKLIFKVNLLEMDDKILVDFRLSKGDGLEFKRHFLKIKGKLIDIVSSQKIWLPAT

[16] = target: Cyclin-dependent kinase 1/cyclin B1 (Homo sapiens, UniProt P06493); assay: Inhibition of Cdk1/cyclin B (unknown origin) assessed as [33P] incorporation in substrate by TopCount microplate scintillation counting analysis; format: protein-complex assay
Chain of Cyclin-dependent kinase 1/cyclin B1 (P06493 whole entry): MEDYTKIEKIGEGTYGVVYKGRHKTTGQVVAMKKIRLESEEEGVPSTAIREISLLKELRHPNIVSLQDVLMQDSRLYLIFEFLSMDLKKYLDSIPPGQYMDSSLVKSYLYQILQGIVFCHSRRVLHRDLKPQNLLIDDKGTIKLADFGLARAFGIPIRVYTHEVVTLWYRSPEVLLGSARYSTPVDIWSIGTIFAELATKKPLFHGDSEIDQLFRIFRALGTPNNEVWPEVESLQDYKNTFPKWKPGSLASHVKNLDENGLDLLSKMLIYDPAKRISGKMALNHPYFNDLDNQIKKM
Chain of Cyclin-dependent kinase 1/cyclin B1 (P14635 whole entry, further chain): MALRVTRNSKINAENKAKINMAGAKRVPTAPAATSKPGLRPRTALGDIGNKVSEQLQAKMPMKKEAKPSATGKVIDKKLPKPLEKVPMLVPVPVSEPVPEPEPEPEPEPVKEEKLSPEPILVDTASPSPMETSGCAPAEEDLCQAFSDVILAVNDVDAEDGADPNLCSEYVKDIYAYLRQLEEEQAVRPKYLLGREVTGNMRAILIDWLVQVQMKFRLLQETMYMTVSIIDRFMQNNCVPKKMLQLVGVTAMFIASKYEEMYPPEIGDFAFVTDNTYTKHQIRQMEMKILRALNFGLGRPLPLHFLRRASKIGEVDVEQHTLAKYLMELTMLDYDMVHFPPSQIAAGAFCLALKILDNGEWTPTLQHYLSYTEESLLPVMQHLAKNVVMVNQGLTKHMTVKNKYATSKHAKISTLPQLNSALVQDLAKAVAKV

Aurora kinase A = Aurora kinase A (Homo sapiens, UniProt O14965); assay: Inhibition of aurora A (unknown origin) assessed as [33P] incorporation in substrate by TopCount microplate scintillation counting analysis
Chain of Aurora kinase A (O14965 whole entry): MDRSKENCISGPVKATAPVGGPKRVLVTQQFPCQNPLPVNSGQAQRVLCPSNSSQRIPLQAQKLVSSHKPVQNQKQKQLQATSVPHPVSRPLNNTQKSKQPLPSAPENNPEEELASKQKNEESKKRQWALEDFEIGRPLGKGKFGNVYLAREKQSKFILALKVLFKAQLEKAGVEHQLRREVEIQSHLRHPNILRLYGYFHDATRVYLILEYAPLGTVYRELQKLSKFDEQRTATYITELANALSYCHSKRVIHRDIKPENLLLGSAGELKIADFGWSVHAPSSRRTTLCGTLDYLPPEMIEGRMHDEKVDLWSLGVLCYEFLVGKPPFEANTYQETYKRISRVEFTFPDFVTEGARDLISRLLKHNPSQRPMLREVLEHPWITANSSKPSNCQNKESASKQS

Aurora kinase B = Aurora kinase B (Homo sapiens, UniProt Q96GD4); assay: Inhibition of aurora B (unknown origin) assessed as [33P] incorporation in substrate by TopCount microplate scintillation counting analysis
Chain of Aurora kinase B (Q96GD4 whole entry, canonical isoform): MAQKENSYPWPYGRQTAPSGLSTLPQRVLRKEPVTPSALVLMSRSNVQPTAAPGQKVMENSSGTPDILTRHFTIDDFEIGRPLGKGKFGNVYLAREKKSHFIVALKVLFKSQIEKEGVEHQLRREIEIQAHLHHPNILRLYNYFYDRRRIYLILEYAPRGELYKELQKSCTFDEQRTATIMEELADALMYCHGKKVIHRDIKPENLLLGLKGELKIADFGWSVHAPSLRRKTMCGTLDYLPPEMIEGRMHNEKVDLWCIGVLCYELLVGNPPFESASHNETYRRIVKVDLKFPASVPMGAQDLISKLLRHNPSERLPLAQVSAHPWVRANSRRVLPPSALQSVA

[17] = target: Phosphatidylinositol 4,5-bisphosphate 3-kinase catalytic subunit beta isoform (Homo sapiens, UniProt P42338); assay: Inhibition of PI3K beta (unknown origin) assessed as [33P] incorporation in substrate by TopCount microplate scintillation counting analysis
Chain of Phosphatidylinositol 4,5-bisphosphate 3-kinase catalytic subunit beta isoform (P42338 whole entry, canonical isoform): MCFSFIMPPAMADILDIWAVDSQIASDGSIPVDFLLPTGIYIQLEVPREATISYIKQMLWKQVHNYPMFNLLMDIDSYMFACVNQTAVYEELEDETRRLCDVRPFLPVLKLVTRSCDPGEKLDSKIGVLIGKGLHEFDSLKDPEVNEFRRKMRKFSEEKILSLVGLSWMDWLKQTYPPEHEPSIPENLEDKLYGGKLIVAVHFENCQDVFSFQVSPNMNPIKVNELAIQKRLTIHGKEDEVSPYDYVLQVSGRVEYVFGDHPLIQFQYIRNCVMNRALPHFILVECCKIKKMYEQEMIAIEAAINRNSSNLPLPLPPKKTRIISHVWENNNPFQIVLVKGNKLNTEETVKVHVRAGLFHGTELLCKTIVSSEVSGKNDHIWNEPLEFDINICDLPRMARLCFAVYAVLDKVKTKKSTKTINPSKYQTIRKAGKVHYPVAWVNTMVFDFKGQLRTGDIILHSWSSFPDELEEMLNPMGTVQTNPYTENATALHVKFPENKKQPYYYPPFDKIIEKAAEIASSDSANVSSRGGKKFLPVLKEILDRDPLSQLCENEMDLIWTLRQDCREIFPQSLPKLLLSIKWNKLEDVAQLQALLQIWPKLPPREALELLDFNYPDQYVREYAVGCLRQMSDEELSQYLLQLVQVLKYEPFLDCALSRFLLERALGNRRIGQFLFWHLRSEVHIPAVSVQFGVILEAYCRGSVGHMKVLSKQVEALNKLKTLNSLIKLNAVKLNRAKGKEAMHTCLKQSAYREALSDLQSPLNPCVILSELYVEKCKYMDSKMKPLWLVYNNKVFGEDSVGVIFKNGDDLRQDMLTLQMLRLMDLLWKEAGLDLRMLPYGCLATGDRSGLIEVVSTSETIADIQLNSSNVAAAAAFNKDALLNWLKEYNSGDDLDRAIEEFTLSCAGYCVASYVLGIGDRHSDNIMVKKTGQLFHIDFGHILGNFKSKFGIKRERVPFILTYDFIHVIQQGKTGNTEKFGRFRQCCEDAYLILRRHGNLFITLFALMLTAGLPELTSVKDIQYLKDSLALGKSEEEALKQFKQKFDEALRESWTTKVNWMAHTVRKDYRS

[18] = target: Epidermal growth factor receptor (Homo sapiens, UniProt P00533); assay: Inhibition of EGFR (unknown origin) assessed as [33P] incorporation in substrate by TopCount microplate scintillation counting analysis
[19] = target: Epidermal growth factor receptor (Homo sapiens, UniProt P00533, T790M); assay: Inhibition of EGFR T790M mutant (unknown origin) assessed as [33P] incorporation in substrate by TopCount microplate scintillation counting analysis; format: protein assay
Chain of Epidermal growth factor receptor (Homo sapiens, UniProt P00533, T790M) (P00533 25-1210 T790M limits assumed): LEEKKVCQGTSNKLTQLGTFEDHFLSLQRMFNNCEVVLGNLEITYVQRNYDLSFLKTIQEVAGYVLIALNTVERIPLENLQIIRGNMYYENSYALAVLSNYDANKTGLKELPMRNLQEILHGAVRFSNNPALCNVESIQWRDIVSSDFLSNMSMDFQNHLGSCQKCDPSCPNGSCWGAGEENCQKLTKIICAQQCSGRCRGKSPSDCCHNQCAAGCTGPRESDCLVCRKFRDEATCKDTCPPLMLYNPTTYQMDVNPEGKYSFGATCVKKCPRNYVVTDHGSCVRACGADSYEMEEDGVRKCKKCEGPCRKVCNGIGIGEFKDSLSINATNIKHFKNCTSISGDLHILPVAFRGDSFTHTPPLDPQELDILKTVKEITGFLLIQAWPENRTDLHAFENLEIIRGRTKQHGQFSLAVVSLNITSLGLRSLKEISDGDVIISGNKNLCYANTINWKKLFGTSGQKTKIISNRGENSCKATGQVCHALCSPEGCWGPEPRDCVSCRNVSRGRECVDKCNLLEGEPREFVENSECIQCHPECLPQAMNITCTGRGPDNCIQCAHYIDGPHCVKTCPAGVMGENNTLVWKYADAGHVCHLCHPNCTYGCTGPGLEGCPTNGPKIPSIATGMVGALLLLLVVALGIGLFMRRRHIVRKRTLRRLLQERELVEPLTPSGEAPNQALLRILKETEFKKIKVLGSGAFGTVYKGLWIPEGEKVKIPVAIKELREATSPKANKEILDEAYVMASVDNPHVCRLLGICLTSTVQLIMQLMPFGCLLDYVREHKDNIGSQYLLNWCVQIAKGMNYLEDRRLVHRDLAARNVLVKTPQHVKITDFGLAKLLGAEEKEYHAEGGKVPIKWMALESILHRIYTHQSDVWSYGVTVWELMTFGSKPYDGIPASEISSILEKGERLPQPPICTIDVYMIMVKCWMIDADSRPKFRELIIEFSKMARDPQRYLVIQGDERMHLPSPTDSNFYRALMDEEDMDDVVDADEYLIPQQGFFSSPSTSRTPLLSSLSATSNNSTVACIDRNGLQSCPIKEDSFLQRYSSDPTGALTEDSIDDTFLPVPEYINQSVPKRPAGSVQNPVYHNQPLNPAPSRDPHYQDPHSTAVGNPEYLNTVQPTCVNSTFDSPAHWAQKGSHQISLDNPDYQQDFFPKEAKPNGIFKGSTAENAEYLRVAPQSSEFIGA

[20] = target: Insulin-like growth factor 1 receptor (Homo sapiens, UniProt P08069); assay: Inhibition of IGF-1R (unknown origin) assessed as [33P] incorporation in substrate by TopCount microplate scintillation counting analysis
[21] = target: Serine/threonine-protein kinase B-raf (Homo sapiens, UniProt P15056, V600E); assay: Inhibition of B-Raf V600E mutant (unknown origin) assessed as [33P] incorporation in substrate by TopCount microplate scintillation counting analysis
Chain of Serine/threonine-protein kinase B-raf (P15056 2-766 V600E limits assumed): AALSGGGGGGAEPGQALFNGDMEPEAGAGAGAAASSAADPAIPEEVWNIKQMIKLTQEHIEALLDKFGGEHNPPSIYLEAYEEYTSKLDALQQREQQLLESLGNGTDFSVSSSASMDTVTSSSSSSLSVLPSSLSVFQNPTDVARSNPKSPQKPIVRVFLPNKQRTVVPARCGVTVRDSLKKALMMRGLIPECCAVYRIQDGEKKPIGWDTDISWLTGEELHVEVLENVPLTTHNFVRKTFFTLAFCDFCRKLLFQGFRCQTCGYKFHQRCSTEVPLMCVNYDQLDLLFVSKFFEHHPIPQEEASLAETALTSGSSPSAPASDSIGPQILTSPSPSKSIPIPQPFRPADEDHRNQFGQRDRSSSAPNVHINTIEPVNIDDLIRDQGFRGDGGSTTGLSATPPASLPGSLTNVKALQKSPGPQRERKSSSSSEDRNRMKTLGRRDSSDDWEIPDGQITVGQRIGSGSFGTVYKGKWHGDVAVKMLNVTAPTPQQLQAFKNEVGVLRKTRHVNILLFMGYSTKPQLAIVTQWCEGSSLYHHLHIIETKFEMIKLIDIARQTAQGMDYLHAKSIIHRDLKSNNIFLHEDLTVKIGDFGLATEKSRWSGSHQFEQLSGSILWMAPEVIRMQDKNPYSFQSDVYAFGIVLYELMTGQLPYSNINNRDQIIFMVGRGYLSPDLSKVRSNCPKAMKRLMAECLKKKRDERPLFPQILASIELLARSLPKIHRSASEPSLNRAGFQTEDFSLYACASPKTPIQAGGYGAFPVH

## COc1ccc(Oc2cc(C)c(-c3csc(NC(=O)c4ccnc(F)c4)n3)c(C)c2)cc1
HeLa [1]
  IC50: 42.7 nM
[2]
  half-life at 1 µM: 5.67 h
[3]
  Activity: inactive
[4]
  inhibition: Active
[5]
  Activity: inactive
[6]
  inhibition: Active
MDA-MB-468 [7]
  Activity: Dose-dependent effect
MDA-MB-468 [8]
  Activity: 46.7%
MDA-MB-468 [9]
  Activity: 21.8%
HeLa [10]
  inhibition: Active
HCT-116
  GI50: 34.1 nM
COLO 205
  GI50: 35.4 nM
MDA-MB-468 [11]
  GI50: 29.6 nM
T47D
  GI50: 377 nM
[12]
  GI50: 68.3 nM
[13]
  GI50: > 9000 nM
[14]
  IC50: > 10000 nM
[15]
  IC50: > 10000 nM
[16]
  IC50: > 10000 nM
Aurora kinase A
  IC50: > 10000 nM
Aurora kinase B
  IC50: > 10000 nM
[17]
  IC50: > 10000 nM
[18]
  IC50: > 10000 nM
[19]
  IC50: > 10000 nM
[20]
  IC50: > 10000 nM
[21]
  IC50: > 10000 nM
